# Data as given in ChEMBL document CHEMBL3286382, “Synthesis and biological evaluation of imidazo[1,2-a]pyrimidines and imidazo[1,2-a]pyridines as new inhibitors of the Wnt/β-catenin signaling” (Eur J Med Chem, 2014).
# The source made the active and inactive calls. The rule behind the calls is not given here.
# What was measured:
# Danio rerio [1] = organism: Danio rerio; assay: Inhibition of Wnt/beta-catenin signaling in zebrafish larvae assessed as inhibition of Tcf/Lef transcriptional activity measured as thinner intestine at 1 uM after 72 hrs by GFP reporter assay; format: functional, organism-based
# How it was run: (§1)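 TCF/LEF-GFP reporter zebrafish were exposed from 24 hours post-fertilization for 72 h, with compounds dissolved in E3 medium that was renewed daily. GFP in the head and intestine was imaged by fluorescence stereomicroscope at 8X, alongside bright-field images.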
# A549 = assay: Antiproliferative activity against human A549 cells after 72 hrs by MTT assay; format: functional; conditions: A549, 72 h
# How it was run: (§2)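 Cells grown in DMEM with 10% FBS, penicillin G, streptomycin and L-glutamine, seeded 7 x 10^3 per well, left 24 h, then exposed to scalar concentrations in complete medium for 72 h at 37 °C, 5% CO2. Viability read by MTT; IC50 taken as the concentration giving 50% inhibition of proliferation.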
# HT-29 [2] = assay: Antiproliferative activity against human HT-29 cells after 72 hrs by MTT assay; format: functional; conditions: HT-29, 72 h; how it was run: as §2
# LoVo = assay: Antiproliferative activity against human LoVo cells after 72 hrs by MTT assay; format: functional; how it was run: as §2
# Danio rerio [3] = organism: Danio rerio; assay: Toxicity in zebrafish larvae assessed as mortality at 5 to 25 uM treated for 7 days; format: organism-based; conditions: in vivo, 168 h
# How it was run: (§3)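 Wild-type zebrafish larvae raised under standard conditions were exposed to compounds dissolved in E3 medium. The medium containing compound was renewed every day for 7 days. The read-out was survival rate (mortality) at the end of exposure.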
# Danio rerio [4] = organism: Danio rerio; assay: Toxicity in zebrafish larvae assessed as mortality at 1 uM treated for 7 days; format: organism-based; conditions: in vivo, 168 h; how it was run: as §3
# HepG2 = assay: Antiproliferative activity against human HepG2 cells after 72 hrs by MTT assay; format: functional; conditions: HepG2, 72 h; how it was run: as §2
# HT-29 [5] = assay: Inhibition of Wnt signaling in human HT29 cells assessed as inhibition of beta-catenin-mediated Tcf/Lef transcriptional activity after 24 hrs by dual luciferase reporter gene assay relative to control; format: cell-based; conditions: HT-29, 24 h
# Danio rerio [6] = organism: Danio rerio; assay: Inhibition of Wnt/beta-catenin signaling in zebrafish larvae assessed as inhibition of Tcf/Lef transcriptional activity measured as thinner intestine at 10 uM after 72 hrs by GFP reporter assay; format: functional, organism-based; how it was run: as §1
# Danio rerio [7] = organism: Danio rerio; assay: Toxicity in zebrafish larvae assessed as mortality at 25 uM treated for 7 days; format: organism-based; conditions: in vivo, 168 h; how it was run: as §3
# HT-29 [8] = assay: Inhibition of Wnt/beta-catenin signaling in human HT29 cells assessed as increase in phosphorylated c-myc level at 25 uM after 24 hrs by Western blot analysis; format: cell-based
# How it was run: (§4)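 After 24 h exposure, HT-29 cells were washed in cold PBS, lysed on ice for 30 min and cleared at 15 000 g, 4 °C. 10 µg protein was run on 12% SDS-PAGE and transferred to PVDF. Blots were probed with specific primary antibodies, then peroxidase-labelled secondaries, and developed by ECL. β-actin re-probing served as the loading control.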
# HT-29 [9] = assay: Cell cycle arrest in human HT-29 cells assessed as reduction of cells in S phase at 25 uM after 24 hrs by flow cytometry; format: functional, cell-based
# How it was run: (§5)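 Exponentially growing HT-29 cells (1.5 × 10^5) were treated with the compounds for 24 h, then collected and fixed in ice-cold 70% ethanol. Fixed cells were treated with lysis buffer holding RNase A and 0.1% Triton X-100, stained with PI and analysed for DNA content by flow cytometry.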
# HT-29 [10] = assay: Inhibition of Wnt signaling in human HT29 cells assessed as inhibition of beta-catenin-mediated Tcf/Lef transcriptional activity at 25 uM after 24 hrs by dual luciferase reporter gene assay relative to control in presence of GSK-3beta inhibitor LiCl; format: cell-based
# How it was run: (§6)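 HT-29 cells (1.4 x 10^4) were co-transfected with 1 µg BAT-LUX, which carries 7 TCF sites and the siamois promoter driving firefly luciferase, plus 1 µg Renilla vector. Cells were then treated at 37 °C for 24 h, with or without the GSK-3β inhibitor LiCl. Dual-Glo readout; values are the mean firefly/Renilla ratio.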
# HT-29 [11] = assay: Inhibition of Wnt/beta-catenin signaling in human HT29 cells assessed as increase in p21 protein expression at 25 uM after 24 hrs by Western blot analysis; format: cell-based; how it was run: as §4
# HT-29 [12] = assay: Inhibition of Wnt/beta-catenin signaling in human HT29 cells assessed as effect on c-myc mRNA expression at 25 uM after 24 hrs by quantitative real-time PCR assay; format: cell-based
# How it was run: (§7)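 Total RNA was extracted with TRIzol from HT-29 cells treated for 24 h. Transcripts were measured by real-time RT-PCR with GUS as the reference gene, and expression was expressed relative to untreated cells.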
# HT-29 [13] = assay: Inhibition of Wnt/beta-catenin signaling in human HT29 cells assessed as decrease in TCF1 protein level at 25 uM after 24 hrs by Western blot analysis; format: cell-based; how it was run: as §4
# HT-29 [14] = assay: Inhibition of Wnt/beta-catenin signaling in human HT29 cells assessed as GSK3-beta dephosphorylation at Ser21/Ser9 residues at 25 uM after 24 hrs by Western blot analysis; format: cell-based; how it was run: as §4
# HT-29 [15] = assay: Inhibition of Wnt/beta-catenin signaling in human HT29 cells assessed as downregulation of cyclin D1 protein expression at 25 uM after 24 hrs by Western blot analysis; format: cell-based; how it was run: as §4
# HT-29 [16] = assay: Cell cycle arrest in human HT-29 cells assessed as accumulation of cells at G1 phase at 25 uM after 24 hrs by flow cytometry; format: functional, cell-based; how it was run: as §5
# HT-29 [17] = assay: Inhibition of Wnt signaling in human HT29 cells assessed as inhibition of beta-catenin-mediated Tcf/Lef transcriptional activity at 25 uM after 24 hrs by dual luciferase reporter gene assay relative to control; format: cell-based; how it was run: as §6
# HT-29 [18] = assay: Cell cycle arrest in human HT-29 cells assessed as reduction of cells in G2/M phase at 25 uM after 24 hrs by flow cytometry; format: functional, cell-based; how it was run: as §5
# Danio rerio [19] = organism: Danio rerio; assay: Inhibition of Wnt/beta-catenin signaling in zebrafish larvae assessed as inhibition of Tcf/Lef transcriptional activity measured as dysmorphic craniofacial features at 10 uM after 72 hrs by GFP reporter assay; format: functional, organism-based; how it was run: as §1
# Danio rerio [20] = assay: Inhibition of Wnt/beta-catenin signaling in zebrafish larvae assessed as inhibition of Tcf/Lef transcriptional activity measured as pericardial edema at 10 uM after 72 hrs by GFP reporter assay; format: functional, organism-based; how it was run: as §1
# HT-29 [21] = assay: Inhibition of Wnt/beta-catenin signaling in human HT29 cells assessed as […] in axin2 mRNA expression at 25 uM after 24 hrs by quantitative real-time PCR assay; format: cell-based; how it was run: as §7
# HT-29 [22] = assay: Inhibition of Wnt/beta-catenin signaling in human HT29 cells assessed as downregulation of cyclin B1 protein expression at 25 uM after 24 hrs by Western blot analysis; format: cell-based; how it was run: as §4
# HT-29 [23] = assay: Inhibition of Wnt/beta-catenin signaling in human HT29 cells assessed as decrease in TCF4 mRNA expression at 25 uM after 24 hrs by quantitative real-time PCR assay; format: cell-based; how it was run: as §7
# [24] = Antiproliferative activity against human fibroblasts after 72 hrs by MTT assay; format: cell-based, Fibroblast
# HT-29 [25] = assay: Inhibition of Wnt signaling in human HT29 cells assessed as beta-catenin dephosphorylation at S33/37/T41 residues at 25 uM after 24 hrs by Western blot analysis; format: cell-based; how it was run: as §4
compound,measurement,setting,value
CC(=O)Nc1cc(=O)n(Cc2ccccc2)c(SCc2ccccc2)n1,inhibition,Danio rerio [1],Active
same,GI50,A549,50.4 µM
same,GI50,HT-29 [2],79.3 µM
same,GI50,LoVo,56.3 µM
same,Activity,Danio rerio [3],Toxic
same,Activity,Danio rerio [4],Non-toxic
same,GI50,HepG2,71.7 µM
same,IC50,HT-29 [5],35.6 µM
Cc1ccn2cc(-c3ccc(N(Cc4ccccc4)Cc4ccccc4)cc3)nc2c1,GI50,A549,17.2 µM
same,GI50,HT-29 [2],6.9 µM
same,inhibition,Danio rerio [6],Active
same,Activity,Danio rerio [7],Toxic
same,GI50,LoVo,5.7 µM
same,inhibition,HT-29 [8],Active
same,Activity,HT-29 [9],Active
same,inhibition,HT-29 [10],Active
same,inhibition,HT-29 [11],Active
same,inhibition,HT-29 [12],inactive
same,inhibition,HT-29 [13],Active
same,inhibition,HT-29 [14],inactive
same,inhibition,HT-29 [15],Active
same,GI50,HepG2,18.4 µM
same,Activity,HT-29 [16],Active
same,inhibition,HT-29 [17],Active
same,Activity,HT-29 [18],Active
same,IC50,HT-29 [5],24.1 µM
same,inhibition,Danio rerio [19],Active
same,inhibition,Danio rerio [20],Active
same,inhibition,HT-29 [21],Active
same,inhibition,HT-29 [22],Active
same,inhibition,HT-29 [23],Active
same,GI50 at 72 h,[24],52.3 µM
same,inhibition,HT-29 [25],Active
